Data set [1] can be described thus: folding enthalpy; higher = less favourable; fluorescence melt of hairpins on a sequencing array, two-state fit. The following applies: sodium 0.088 M. The procedure, abridged:
(§1)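 With Cy3 and quencher oligos annealed, library hairpins on a sequenced MiSeq flow cell were imaged for Cy3 fluorescence in 50 mM Na-HEPES pH 8.0, 25 mM NaCl, in 2.5 °C steps up to 60 °C. Melting temperature and folding enthalpy were derived from bootstrapped two-state fits of signals normalised to pre-quench Cy3 and to control constructs. Four replicates were combined by inverse variance, with fitted temperatures raised by 9.35 °C to match UV melts.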

A short description of data set [2]: melting temperature; fluorescence melt of hairpins on a sequencing array, two-state fit, raised by 9.35 °C to match UV melts. The note with it: sodium 0.088 M. The procedure, abridged:
as §1

Take GATGAGGGAAACCTCATC (((((((....))))))): in data set [1], the folding enthalpy is -39.6 kcal/mol. Further, the Tm in data set [2] is 58.4 °C.
The matching figures for GATGAGGGAAACCTCGTC ((.((((....)))).)): -22.3 kcal/mol and 47.9 °C.
The matching figures for GATGATCCGAAAGGAATC (((..(((....)))))): -14.3 kcal/mol and 34.7 °C.
Turning to GATGATGGAAACACCATC ((((.((....)).)))), the folding enthalpy in data set [1] was -20.8 kcal/mol. Further, in data set [2], the Tm was found to be 38.6 °C.
On to GATGATGGAAACATCGTC ((.((((....)))).)), for which the folding enthalpy in data set [1] was -32.3 kcal/mol. Further, in data set [2], the Tm came out at 47.4 °C.
For the sequence GATGCACGAAAGTGAATC (((.(((....))).))), the folding enthalpy in data set [1] was -23.4 kcal/mol. Moreover, the Tm in data set [2] stood at 50.8 °C.
Regarding GATGCAGGAAACTGCGTC ((.((((....)))).)), the folding enthalpy in data set [1] was -44.7 kcal/mol. Further, in data set [2], the Tm came to 52.5 °C.
With GATGCCGAAAGGCAGATC ((((((....)))..))), the folding enthalpy in data set [1] was -15.6 kcal/mol. For the same sequence, the Tm in data set [2] was found to be 52.2 °C.
The matching figures for GATGCCGAAAGGCCGATC ((((((....)))..))): -10.3 kcal/mol and 25.2 °C.
The matching figures for GATGCCGAAAGGCTGATC ((((((....)))..))): -9.91 kcal/mol and 36.6 °C.
As for GATGCCGAAAGGCTTATC ((((((....)))..))), the folding enthalpy in data set [1] is -6.76 kcal/mol. The Tm in data set [2] is 31.5 °C.
The like results for GATGCCGGAAACGGTGTC ((..(((....)))..)) were, in that order, -24.3 kcal/mol and 47.8 °C.
In the case of GATGCGGGAAACCGCACC (.(((((....))))).), in data set [1], the folding enthalpy was -11.3 kcal/mol. The Tm in data set [2] stood at 42.9 °C.
Regarding GATGCTGGAAACAGCATC (((((((....))))))), in data set [1], the folding enthalpy was -41.2 kcal/mol. For the same sequence, the Tm in data set [2] was found to be 66.9 °C.
Regarding GATGGACGAAAGTCTATC (((.(((....))).))), the folding enthalpy in data set [1] was -30.9 kcal/mol. Also, in data set [2], the Tm amounted to 52.9 °C.
Consider GATGGAGAAATCCATC ((((((....)))))), for which, in data set [1], the folding enthalpy is -30 kcal/mol. Besides, the Tm in data set [2] was found to be 51 °C.
Turning to GATGGAGGAAACTCTATC (((.(((....))).))), the folding enthalpy in data set [1] was -24.4 kcal/mol. Further, the Tm in data set [2] was determined as 37.8 °C.
GATGGAGGAAACTCTGTC ((..(((....)))..)): the folding enthalpy in data set [1] is -21 kcal/mol. Further, the Tm in data set [2] was determined as 29.1 °C.
As to GATGGCACGAAAGTGATC (((..(((....)))))), in data set [1], the folding enthalpy is -12.9 kcal/mol. Besides, in data set [2], the Tm worked out at 27.2 °C.
For the sequence GATGGCCGAAAGGCAATC (((.(((....))).))), the folding enthalpy in data set [1] is -20.9 kcal/mol. The Tm in data set [2] worked out at 57.3 °C.
Turning to GATGGCCGAAAGGCATC (((.(((....)))))), in data set [1], the folding enthalpy is -14.6 kcal/mol. For the same sequence, in data set [2], the Tm was determined as 49.9 °C.
In the case of GATGGCGAAAGCCTATC ((((((....))).))), the folding enthalpy in data set [1] was -12.7 kcal/mol. Besides, in data set [2], the Tm came to 44.3 °C.
In the case of GATGGCGCGAAAGCGATC (((..(((....)))))), the folding enthalpy in data set [1] is -11 kcal/mol. Further, the Tm in data set [2] turned out to be 31.6 °C.
In the case of GATGGCGGAAACGTCGTC ((.(.((....)).).)), the folding enthalpy in data set [1] was -29.6 kcal/mol. The Tm in data set [2] stood at 45.4 °C.
Turning to GATGGGGGAAACTCCATC (((((.(....).))))), in data set [1], the folding enthalpy is -32.9 kcal/mol. Moreover, the Tm in data set [2] worked out at 49.2 °C.
Turning to GATGGTGAAAACCATC ((((((....)))))), the folding enthalpy in data set [1] was -36.5 kcal/mol. In addition, the Tm in data set [2] is 57.8 °C.
For the sequence GATGGTGGAAACACCACC (.(((((....))))).), the folding enthalpy in data set [1] is -13.6 kcal/mol. In addition, the Tm in data set [2] amounted to 44.6 °C.
The matching figures for GATGGTGGAAACGCCATC (((((.(....).))))): -44.2 kcal/mol and 53.4 °C.
In the case of GATGTACGAAAGTAATC (((.(((....)))))), the folding enthalpy in data set [1] is -21.1 kcal/mol. Also, the Tm in data set [2] is 35.8 °C.
The like results for GATGTAGGAAACTACACC (.(((((....))))).) were, in that order, -17.8 kcal/mol and 31.8 °C.
On to GATGTAGGAAACTATATC (((.(((....))).))), for which the folding enthalpy in data set [1] was -28.5 kcal/mol. For the same sequence, the Tm in data set [2] is 33.1 °C.
Regarding GATGTCCCGAAAGGGATC (((..(((....)))))), in data set [1], the folding enthalpy is -9.1 kcal/mol. Further, the Tm in data set [2] was 33.6 °C.
With GATGTCCGAAAGGAATC (((.(((....)))))), the folding enthalpy in data set [1] was -13.5 kcal/mol. Further, in data set [2], the Tm came out at 31.5 °C.
On to GATGTCGGAAACGACGTC ((.((((....)))).)), for which, in data set [1], the folding enthalpy was -31.3 kcal/mol. For the same sequence, the Tm in data set [2] worked out at 54.1 °C.
The like results for GATGTCGGAAACGATATC (((.(((....))).))) were, in that order, -48.3 kcal/mol and 46.6 °C.
With GATGTCGGAAACGATGTC ((..(((....)))..)), in data set [1], the folding enthalpy was -32.6 kcal/mol. The Tm in data set [2] came to 39.9 °C.
The matching figures for GATGTGCGAAAGCAAATC (((.(((....))).))): -23.3 kcal/mol and 46.6 °C.

For the origin of these results see the array DNA melting data of Ke et al. (doi:10.1101/2024.01.08.574731).
